For 58 compounds, IC50 results are on record in ChEMBL document CHEMBL3352814, “Design, synthesis and biological evaluation of biphenylamide derivatives as Hsp90 C-terminal inhibitors” (Eur J Med Chem, 2015).

The subject of test [1] is MCF7. As to the kind of experiment: Antiproliferative activity against human MCF7 cells after 72 hrs by MTS/PMS assay. The conditions noted are these: MCF7, 72 h. The class given is functional, cell-based. In outline: (§1)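 Cells kept in 1:1 Advanced DMEM/F12 with non-essential amino acids, 2 mM L-glutamine, penicillin/streptomycin and 10% FBS at 37 °C, 5% CO2. Seeded 2000 cells/well, attached overnight, then given compound at varying concentrations in DMSO (1% final) for 72 h. Viable cells read by MTS/PMS. Normalised to 1% DMSO wells as 100% proliferation. IC50 from separate experiments run in triplicate.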

Test [2] in a line: Antiproliferative activity against human SKBR3 cells after 72 hrs by MTS/PMS assay. The class given is functional, cell-based. To be noted: SK-BR-3, 72 h. In outline:
as §1

On to `COc1cccc(-c2cc(C(=O)Nc3ccc(-c4ccc(OC5CCN(C)CC5)cc4)c(N)c3)ccc2OC)c1`, for which the IC50 (in general, the concentration that inhibits the measured activity by half) in test [1] was 2070 nM; in test [2], 3900 nM.

On to `COc1cccc(-c2cc(C(=O)Nc3ccc(-c4ccc(OC5CCN(C)CC5)cc4OC)cc3)ccc2OC)c1`, for which the IC50 worked out at 1350 nM in test [1] and 1410 nM in test [2].

For the compound `CC(=O)Oc1ccc(C(=O)Nc2cccc(-c3ccc(OC4CCN(C)CC4)cc3)c2)cc1CC=C(C)C`, the concentration for half-maximal inhibition (IC50) in test [1] is 2710 nM; in test [2], 3470 nM.

On to `CC(C)=CCc1cc(NC(=O)Nc2cc3ccc(OC4CCN(C)CC4)c(C)c3oc2=O)ccc1O`, for which the IC50 in test [1] is 370 nM; in test [2] it was 390 nM.

On to `COc1cccc(-c2cc(C(=O)Nc3ccc(-c4ccc(OC5CCN(C)CC5)cc4)c(Cl)c3)ccc2OC)c1`, for which the values for the IC50 in test [1] and in test [2] were 3440 nM and 2210 nM, respectively.

Consider `COc1cccc(-c2cc(C(=O)Nc3ccc(-c4ccc(OC5CCN(C)CC5)cc4N)cc3)ccc2OC)c1`, for which the IC50 in test [1] was determined as 1760 nM; in test [2] it was 2130 nM.

Regarding `COc1cccc(-c2cc(C(=O)Nc3ccc(-c4ccc(OC5CCN(C)CC5)cc4)cc3[N+](=O)[O-])ccc2OC)c1`, the IC50 in test [1] came to 1150 nM; in test [2], 3400 nM.

Regarding `CN1CCC(Oc2ccc(-c3ccc(NC(=O)c4ccccc4)cc3)cc2)CC1`, the IC50 in test [1] turned out to be 3950 nM; in test [2] it was 4130 nM.

With `COc1cccc(-c2cc(C(=O)Nc3ccc(-c4ccc(OC5CCN(C)CC5)cc4)cc3NC(C)=O)ccc2OC)c1`, the values for the IC50 in test [1] and in test [2] were 1660 nM and 3510 nM, respectively.

Turning to `COc1cccc(-c2cc(C(=O)Nc3ccc(-c4ccc(OC5CCN(C)CC5)cc4)cc3OC)ccc2OC)c1`, the results for the IC50 in test [1] and in test [2] were 1220 nM and 3920 nM, respectively.

For the compound `CN1CCC(Oc2ccc(-c3ccc(NC(=O)c4ccc(C(C)(C)C)cc4)cc3)cc2)CC1`, the IC50 in test [1] is 1080 nM; in test [2] it was 1260 nM.

For `COc1ccc(C(=O)Nc2ccc(-c3ccc(OC4CCN(C)CC4)cc3)cc2)cc1-c1cccc(O)c1`, the IC50 in test [1] amounted to 1080 nM; in test [2] it was 1560 nM.

In the case of `COc1cccc(-c2cc(C(=O)Nc3ccc(-c4ccc(OC5CCN(C)CC5)cc4)c(C)c3)ccc2OC)c1`, the results for the IC50 in test [1] and in test [2] were 1570 nM and 970 nM, respectively.

`CN1CCC(Oc2ccc(-c3ccc(NC(=O)c4cnc5ccccc5c4)cc3)cc2)CC1`: the IC50 in test [1] was determined as 2760 nM; in test [2], 2420 nM.

Turning to `CN1CCC(Oc2ccc(-c3ccc(NC(=O)c4ccc(-c5ccccc5)cc4)cc3)cc2)CC1`, the IC50 was found to be 4440 nM in test [1] and 4590 nM in test [2].

For `COc1ccc(C(=O)Nc2ccc(-c3ccc(OC4CCN(C)CC4)cc3)cc2)cc1-c1cccc([N+](=O)[O-])c1`, the IC50 in test [1] was determined as 1090 nM; in test [2], 400 nM.

`CN1CCC(Oc2ccc(-c3ccc(NC(=O)c4cc(Cl)cc(Cl)c4)cc3)cc2)CC1`: the IC50 in test [1] came to 1680 nM; in test [2], 810 nM.

With `COc1cccc(-c2cc(C(=O)Nc3ccc(-c4ccc(OC5CCN(C)CC5)cc4)c([N+](=O)[O-])c3)ccc2OC)c1`, the IC50 in test [1] was found to be 3320 nM; in test [2], 2480 nM.

Regarding `CC(=O)Oc1ccc(C(=O)Nc2ccc(-c3ccc(OC4CCN(C)CC4)cc3)cc2)cc1CC=C(C)C`, the IC50 was determined as 1370 nM in test [1] and 1820 nM in test [2].

As for `CN1CCC(Oc2ccc(-c3ccc(NC(=O)c4ccc5ncccc5c4)cc3)cc2)CC1`, the IC50 in test [1] was 2070 nM; in test [2], 1310 nM.

Consider `COc1cccc(-c2cc(C(=O)Nc3ccc(-c4ccc(OC5CCN(C)CC5)c(OC)c4)cc3)ccc2OC)c1`, for which the IC50 came out at 1320 nM in test [1] and 680 nM in test [2].

In the case of `Cc1cc(C(=O)Nc2ccc(-c3ccc(OC4CCN(C)CC4)cc3)cc2)ccc1Cl`, the IC50 in test [1] was 1030 nM; in test [2], 1110 nM.

Turning to `COc1cccc(-c2cc(C(=O)Nc3ccc(-c4ccc(OC5CCN(C)CC5)c(C)c4)cc3)ccc2OC)c1`, the IC50 turned out to be 1690 nM in test [1] and 830 nM in test [2].

For the compound `COc1cccc(C(=O)Nc2ccc(-c3ccc(OC4CCN(C)CC4)cc3)cc2)c1`, the IC50 in test [1] was determined as 5310 nM; in test [2] it was 2870 nM.

As for `CN1CCC(Oc2ccc(-c3ccc(NC(=O)c4ccc(Cl)c(Cl)c4)cc3)cc2)CC1`, the IC50 in test [1] came to 1600 nM; in test [2], 1200 nM.

On to `COc1cccc(-c2cc(C(=O)Nc3ccc(-c4ccc(OC5CCN(C)CC5)cc4)cc3N)ccc2OC)c1`, for which the figures for the IC50 in test [1] and in test [2] were 2250 nM and 3210 nM, respectively.

As for `COc1cccc(-c2cc(C(=O)Nc3cccc(-c4ccc(OC5CCN(C)CC5)cc4)c3)ccc2OC)c1`, the concentration for half-maximal inhibition (IC50) was 1250 nM in test [1] and 3650 nM in test [2].

As for `COc1cccc(-c2cc(C(=O)Nc3ccc(-c4ccc(OC5CCN(C)CC5)cc4[N+](=O)[O-])cc3)ccc2OC)c1`, the IC50 in test [1] worked out at 1300 nM; in test [2] it was 1180 nM.

`COc1ccc(-c2cc(C(=O)Nc3ccc(-c4ccc(OC5CCN(C)CC5)cc4)cc3)ccc2OC)cc1`: the IC50 was 790 nM in test [1] and 630 nM in test [2].

Take `COc1cccc(-c2cc(C(=O)Nc3ccc(-c4ccc(OC5CCN(C)CC5)cc4NC(C)=O)cc3)ccc2OC)c1`: the IC50 was determined as 1360 nM in test [1] and 3390 nM in test [2].

For `COc1cccc(-c2cc(C(=O)Nc3ccc(-c4ccc(OC5CCN(C)CC5)nc4)cc3)ccc2OC)c1`, the IC50 in test [1] turned out to be 1560 nM; in test [2], 1670 nM.

Turning to `COc1cccc(-c2cc(C(=O)Nc3ccc(-c4ccc(OC5CCN(C)CC5)cc4Cl)cc3)ccc2OC)c1`, the values for the IC50 in test [1] and in test [2] were 1480 nM and 1280 nM, respectively.

For `COc1ccc(C(=O)Nc2ccc(-c3ccc(OC4CCN(C)CC4)cc3)cc2)cc1-c1ccc(O)cc1`, the IC50 was determined as 500 nM in test [1] and 130 nM in test [2].

In the case of `COc1ccc(C(=O)Nc2ccc(-c3ccc(OC4CCN(C)CC4)cc3)cc2)cc1-c1ccc(Cl)cc1`, the IC50 in test [1] was determined as 820 nM; in test [2] it was 1060 nM.

Regarding `COc1ccc(C(=O)Nc2ccc(-c3ccc(OC4CCN(C)CC4)cc3)cc2)cc1-c1cccc(OC(C)=O)c1`, the results for the IC50 in test [1] and in test [2] were 620 nM and 270 nM, respectively.

For the compound `COc1ccc(C(=O)Nc2ccc(-c3ccc(OC4CCN(C)CC4)cc3)cc2)cc1-c1cccc(NC(C)=O)c1`, the IC50 in test [1] worked out at 1430 nM; in test [2], 3370 nM.

In the case of `COc1ccc(C(=O)Nc2ccc(-c3ccc(OC4CCN(C)CC4)cc3)cc2)cc1-c1cccc(N)c1`, the IC50 turned out to be 1670 nM in test [1] and 1520 nM in test [2].

With `COc1cccc(-c2cc(C(=O)Nc3ccc(-c4ccc(OC5CCN(C)CC5)cc4)cn3)ccc2OC)c1`, the figures for the IC50 in test [1] and in test [2] were 1150 nM and 1070 nM, respectively.

`COc1cccc(-c2cc(C(=O)Nc3ccc(-c4ccc(OC5CCN(C)CC5)cc4)cc3C)ccc2OC)c1`: the IC50 was 1430 nM in test [1] and 2470 nM in test [2].

`COc1cccc(-c2cc(C(=O)Nc3ccc(-c4ccc(OC5CCN(C)CC5)cc4)cc3Cl)ccc2OC)c1`: the IC50 in test [1] turned out to be 1800 nM; in test [2] it was 4290 nM.

In the case of `COc1cccc(-c2cc(C(=O)Nc3ccc(-c4ccc(OC5CCN(C)CC5)cc4)c(OC)c3)ccc2OC)c1`, the figures for the IC50 in test [1] and in test [2] were 1500 nM and 900 nM, respectively.

Consider `COc1cccc(-c2cc(C(=O)Nc3ccc(-c4ccc(OC5CCN(C)CC5)c(NC(C)=O)c4)cc3)ccc2OC)c1`, for which the IC50 was found to be 1840 nM in test [1] and 2660 nM in test [2].

In the case of `CN1CCC(Oc2ccc(-c3ccc(NC(=O)c4cccc(Cl)c4)cc3)cc2)CC1`, the IC50 in test [1] was determined as 2830 nM; in test [2] it was 1940 nM.

`COc1cccc(-c2cc(C(=O)Nc3ccc(-c4ccc(OC5CCN(C)CC5)cn4)cc3)ccc2OC)c1`: the IC50 worked out at 1300 nM in test [1] and 1910 nM in test [2].

With `COc1cccc(-c2cc(C(=O)Nc3ccc(-c4ccc(OC5CCN(C)CC5)c(N)c4)cc3)ccc2OC)c1`, the IC50 in test [1] worked out at 5950 nM; in test [2], 2230 nM.

As for `COc1cccc(-c2cc(C(=O)Nc3ccc(-c4ccc(OC5CCN(C)CC5)c([N+](=O)[O-])c4)cc3)ccc2OC)c1`, the values for the IC50 in test [1] and in test [2] were 1230 nM and 2070 nM, respectively.

As for `COc1cccc(-c2cc(C(=O)Nc3ccc(-c4ccc(OC5CCN(C)CC5)cc4C)cc3)ccc2OC)c1`, the IC50 worked out at 1210 nM in test [1] and 1180 nM in test [2].

Consider `CN1CCC(Oc2ccc(-c3ccc(NC(=O)c4ccccc4-c4ccccc4)cc3)cc2)CC1`, for which the IC50 in test [1] was 6670 nM; in test [2], 6260 nM.

In the case of `CN1CCC(Oc2ccc(-c3ccc(NC(=O)c4ccc(Cl)cc4Cl)cc3)cc2)CC1`, the IC50 in test [1] worked out at 1370 nM; in test [2], 800 nM.

Regarding `Cc1ccc(C(=O)Nc2ccc(-c3ccc(OC4CCN(C)CC4)cc3)cc2)cc1I`, the IC50 was found to be 1170 nM in test [1] and 930 nM in test [2].

For `Cc1ccc(C(=O)Nc2ccc(-c3ccc(OC4CCN(C)CC4)cc3)cc2)cc1`, the values for the IC50 in test [1] and in test [2] were 1270 nM and 980 nM, respectively.

`CC(=O)Oc1ccc(C(=O)Nc2cccc(-c3cccc(OC4CCN(C)CC4)c3)c2)cc1CC=C(C)C`: the IC50 in test [1] was determined as 1700 nM; in test [2], 1760 nM.

Regarding `COc1cccc(-c2cc(C(=O)Nc3ccc(-c4ccc(OC5CCN(C)CC5)cc4)c(NC(C)=O)c3)ccc2OC)c1`, the concentration for half-maximal inhibition (IC50) worked out at 4660 nM in test [1] and 2520 nM in test [2].

As to `CN1CCC(Oc2ccc(-c3ccc(NC(=O)c4cc5ccccc5s4)cc3)cc2)CC1`, the figures for the IC50 in test [1] and in test [2] were 2010 nM and 1320 nM, respectively.

As for `COc1cccc(-c2cc(C(=O)Nc3ccc(-c4ccc(OC5CCN(C)CC5)cc4)nc3)ccc2OC)c1`, the IC50 was 1020 nM in test [1] and 1210 nM in test [2].

Regarding `COc1cccc(-c2cc(C(=O)Nc3ccc(-c4ccc(OC5CCN(C)CC5)c(Cl)c4)cc3)ccc2OC)c1`, the IC50 in test [1] came out at 1480 nM; in test [2], 1840 nM.

With `Cc1ccc(C(=O)Nc2ccc(-c3ccc(OC4CCN(C)CC4)cc3)cc2)cc1Cl`, the IC50 came to 2280 nM in test [1] and 1960 nM in test [2].

With `COc1cccc(-c2cccc(C(=O)Nc3ccc(-c4ccc(OC5CCN(C)CC5)cc4)cc3)c2)c1`, the results for the IC50 in test [1] and in test [2] were 1020 nM and 810 nM, respectively.
